Test results reported in ChEMBL document CHEMBL1143304, “Isolation, structure and biological activity of phomafungin, a cyclic lipodepsipeptide from a widespread tropical Phoma sp” (Bioorg Med Chem, 2009).
Converted amounts (≈) assume the structure as drawn. The source made the active and inactive calls. No cut-off for these calls is given here. Where a SMILES comes first, the peptide text is derived from it. [ ]: non-standard residue; d: D form. The star is where a group is joined. X1 = CCCCCCCCCCCCC(C)C(O)CC(=O)*; hSer = N[C@@H](CCO)C(=O)O

Experiments:
Candida albicans [1] = experiment: Antimicrobial activity against Candida albicans MY1055 at 32 ug/mL after 24 hrs by broth macrodilution method; assay type: functional, organism-based
Mus musculus [2] = experiment: Toxicity in Candida albicans MY1055 infected DBA/2 mouse assessed as mouse mortality at 12.5 mg/kg, ip administered twice daily for 2 days; assay type: organism-based; design: dose 12.5 mg/kg, route intraperitoneal; conditions: in vivo, 48 h
Procedure, shortened: (§1)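 DBA/2 mice, five per group, were infected i.v. via lateral tail vein with 2.51 × 10^4 CFU/mouse. Sodium salt in water was given IP twice daily at 50, 25, 12.5, 5 or 2.5 mg/kg. Kidneys were homogenized in saline, serially diluted and plated on SDA (35 °C, 30–48 h). CFU/g were compared with sham-treated mice by paired two-tailed t-test.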

Candida albicans [3] = experiment: Antimicrobial activity against Candida albicans MY1055 infected DBA/2 mouse administered twice daily for 2 days; assay type: functional, organism-based
Procedure, shortened: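 DBA/2 mice (5 per group) were infected i.v. via lateral tail vein with 2.51 × 10^4 CFU per mouse. The sodium salt in water was given IP twice daily at 50, 25, 12.5, 5 or 2.5 mg/kg. Mortality and health were followed for 4 days. Kidney homogenates were plated on SDA (35 °C, 30–48 h). CFU/g kidney was compared with sham-treated controls by paired two-tailed t-test.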

Nakaseomyces glabratus = experiment: Antimicrobial activity against Candida glabrata MY1381 […] by broth macrodilution method; assay type: functional; conditions: for MIC: read-out: MIC100
Pichia kudriavzevii = experiment: Antimicrobial activity against Candida krusei ATCC 6258 […] by broth macrodilution method; assay type: functional; conditions: for MIC: read-out: MIC100
Staphylococcus aureus = experiment: Antimicrobial activity against Staphylococcus aureus MB2865 […] by broth macrodilution method; assay type: functional; conditions: read-out: MIC100
Clavispora lusitaniae = experiment: Antimicrobial activity against Candida lusitaniae MY1396 after 24 hrs by broth macrodilution method; assay type: functional; conditions: for MIC: read-out: MIC100
Procedure, shortened: (§2)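 Broth MIC: inoculum 10^5 CFU/ml, incubated at 37 °C with 2-fold serial dilutions of compound in growth medium. MIC was the lowest concentration preventing visible growth.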

Candida albicans [4] = experiment: Antimicrobial activity against Candida albicans MY1055 after 24 hrs by broth macrodilution method; assay type: functional; conditions: for MIC: read-out: MIC100; procedure, shortened: as §2
Aspergillus fumigatus [5] = experiment: Antimicrobial activity against Aspergillus fumigatus MF5668 after 48 hrs by broth macrodilution method; assay type: functional; conditions: for MIC: read-out: MIC100; procedure, shortened: as §2
[6] = test system: Trichophyton mentagrophytes; experiment: Antimicrobial activity against Trichophyton mentagrophytes MF7004 after 96 hrs by broth macrodilution method; assay type: functional; conditions: for MIC: read-out: MIC100
Candida parapsilosis = experiment: Antimicrobial activity against Candida parapsilosis ATCC 22019 […] by broth macrodilution method; assay type: functional; conditions: Lodderomyces parapsilosis, read-out: MIC100
Candida tropicalis = experiment: Antimicrobial activity against Candida tropicalis MY1012 after 24 hrs by broth macrodilution method; assay type: functional; conditions: for MIC: read-out: MIC100; procedure, shortened: as §2
Candida albicans [7] = experiment: Antimicrobial activity against Candida albicans MY1055 after 24 hrs in presence of 50% mouse serum by broth macrodilution method; assay type: functional; conditions: MY1055, 24 h; for MIC: read-out: MIC100
Aspergillus fumigatus [8] = experiment: Antimicrobial activity against Aspergillus fumigatus MF5668 in presence of 50% human serum after 48 hrs by broth macrodilution method; assay type: functional; conditions: for MIC: read-out: MIC100
Mus musculus [9] = experiment: Toxicity in Candida albicans MY1055 infected DBA/2 mouse assessed as mouse mortality at 25 mg/kg, ip administered twice daily for 2 days; assay type: organism-based; design: dose 25 mg/kg, route intraperitoneal; conditions: in vivo, 48 h; procedure, shortened: as §1
[10] = Toxicity against human HEL cells; assay type: cell-based
Candida albicans [11] = experiment: Antimicrobial activity against Candida albicans MY1055 infected DBA/2 mouse at <5 mg/kg, […] administered twice daily for 2 days; assay type: functional, organism-based
[12] = Half life in Candida albicans MY1055 infected iv dosed DBA/2 mouse; assay type: ADME, organism-based; conditions: in vivo
Candida albicans [13] = experiment: Antimicrobial activity against Candida albicans MY1055 infected DBA/2 mouse at <5 mg/kg, ip administered twice daily for 2 days; assay type: functional, organism-based; procedure, shortened: as §1
Mus musculus [14] = experiment: Dose normalized AUC in Candida albicans MY1055 infected iv dosed DBA/2 mouse; assay type: ADME, organism-based; conditions: in vivo
Mus musculus [15] = experiment: Toxicity in Candida albicans MY1055 infected DBA/2 mouse assessed as mouse mortality at 50 mg/kg, ip administered twice daily for 2 days; assay type: organism-based; design: dose 50 mg/kg, route intraperitoneal; conditions: in vivo, 48 h; procedure, shortened: as §1
[16] = Clearance in Candida albicans MY1055 infected iv dosed DBA/2 mouse; assay type: ADME, organism-based; conditions: in vivo
[17] = Toxicity against human PC3 cells; assay type: cell-based, PC-3
Mus musculus [18] = experiment: Toxicity in Candida albicans MY1055 infected DBA/2 mouse assessed as mouse mortality at <5 mg/kg, ip administered twice daily for 2 days; assay type: organism-based; conditions: in vivo, 48 h; procedure, shortened: as §1
[19] = Toxicity against human HCT116 cells; assay type: cell-based, HCT-116
[20] = Toxicity against human GTL16 cells; assay type: cell-based, GTL 16

SMILES	Activity (Mus musculus [2])	MIC80 (Nakaseomyces glabratus)	MIC (Nakaseomyces glabratus)	MIC (Pichia kudriavzevii)	MIC (Staphylococcus aureus)	MIC (Clavispora lusitaniae)	MIC (Candida albicans [4])	MIC (Aspergillus fumigatus [5])	MIC80 [6]	MIC [6]	MIC (Candida parapsilosis)	MIC (Candida tropicalis)	MIC (Candida albicans [7])	MIC (Aspergillus fumigatus [8])	also measured
CCCCCCCCCCCCC(C)C(O)CC(=O)N[C@@H](C)C(=O)N[C@@H](CCO)C(=O)N[C@@H](CCC(=O)O)C(=O)NCC(=O)N[C@@H](CO)C(=O)N[C@@H](CC(N)=O)C(=O)N[C@H](C(=O)N[C@@H](CCO)C(=O)O)[C@@H](C)O (some centres undefined) (X1-A[hSer]EGSNT[hSer]-OH)	Non-toxic														Activity (Candida albicans [1]): inactive; Activity (Candida albicans [3]): inactive
CC[C@H](C)C[C@H](C)CCCCCCCCC(=O)N[C@H]1C[C@@H](O)[C@@H](NCCN)NC(=O)[C@@H]2[C@@H](O)CCN2C(=O)[C@H]([C@H](O)CCN)NC(=O)[C@H]([C@H](O)[C@@H](O)c2ccc(O)cc2)NC(=O)[C@@H]2C[C@@H](O)CN2C(=O)[C@H]([C@@H](C)O)NC1=O [CASPOFUNGIN]		< 0.03 µg/mL	0.125 µg/mL (≈ 0.114 µM)	1 µg/mL (≈ 0.915 µM)	32 µg/mL (≈ 29.3 µM)	0.125 µg/mL (≈ 0.114 µM)	0.125 µg/mL (≈ 0.114 µM)	> 32 µg/mL	0.03 µg/mL (≈ 0.0274 µM)	32 µg/mL (≈ 29.3 µM)	0.5 µg/mL (≈ 0.457 µM)	0.125 µg/mL (≈ 0.114 µM)	0.25 µg/mL	> 32 µg/mL	MIC80 (Pichia kudriavzevii): 0.25 µg/mL (≈ 0.229 µM); MIC80 (Clavispora lusitaniae): < 0.03 µg/mL; MIC80 (Candida albicans [4]): < 0.03 µg/mL; MIC80 (Aspergillus fumigatus [5]): < 0.03 µg/mL; MIC80 (Candida tropicalis): < 0.03 µg/mL; MIC80 (Candida albicans [7]): 0.125 µg/mL; MIC80 (Aspergillus fumigatus [8]): 0.06 µg/mL
CCCCCCCCCCCCC(C)C1CC(=O)N[C@@H](C)C(=O)NC(CCO)C(=O)N[C@@H](CCC(=O)O)C(=O)NCC(=O)N[C@@H](CO)C(=O)N[C@H](CC(N)=O)C(=O)N[C@H]([C@H](C)O)C(=O)NC(CCO)C(=O)O1 (some centres undefined) [PHOMAFUNGIN]	Toxic	4 µg/mL (≈ 3.88 µM)	8 µg/mL (≈ 7.77 µM)	4 µg/mL (≈ 3.88 µM)	> 32 µg/mL	4 µg/mL (≈ 3.88 µM)	4 µg/mL (≈ 3.88 µM)	4 µg/mL (≈ 3.88 µM)	1 µg/mL (≈ 0.971 µM)	2 µg/mL (≈ 1.94 µM)	4 µg/mL (≈ 3.88 µM)	> 32 µg/mL	> 32 µg/mL	> 32 µg/mL	Activity (Mus musculus [9]): Toxic; IC50 [10]: 15.5 µM; Activity (Candida albicans [11]): inactive; half-life [12]: 1.8 h; Activity (Candida albicans [13]): inactive; AUC (Mus musculus [14]): 2.64 µM; Activity (Mus musculus [15]): Toxic; clearance [16]: 6.15 mL/min/kg; IC50 [17]: 19 µM; Activity (Mus musculus [18]): Non-toxic; IC50 [19]: 20 µM; IC50 [20]: 26 µM
